mIAP inh: blocks mouse intestinal alkaline phosphatase. purified mouse IAP, CDP-Star luminescence, 30 min. inhibition, % at 10 µM. hit rate 0.2% among 330,000. AID 2806;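 active means inhibition of at least 40% at 10 µM in the primary screen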;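 further: plate controls were DMSO with enzyme for no effect and no enzyme wells for full effect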
bIAP inhibitor: blocks bovine intestinal alkaline phosphatase activity; purified bovine IAP, CDP-star luminescence, 30 min; inhibition, % at 20 µM; 190,000 tested, under 10 active;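 active means over 50% inhibition of intestinal alkaline phosphatase at 20 µM in the single-dose screen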
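Incubation: 30 min reaction at room temperature / Material: purified bovine intestinal alkaline phosphatase (IAP) enzyme / Input: enzyme at 1/65,000,000 dilution / Dosing: 20 µM single dose / Signal: CDP-star luminescence signal / Reagent: CDP-star chemiluminescent phosphatase substrate, 30 µM final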
hIAP block: blocks human intestinal alkaline phosphatase. P09923. purified IAP, CDP-Star luminescence, 30 min. inhibition, % at 10 µM. hit rate 0.12% among 330,000. AID 2544;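 active means inhibition reaching a set limit with compound at 10 µM in the primary screen, cut at about 35% in these data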;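 further: plate controls were DMSO wells with enzyme for no effect and no-enzyme buffer wells for full effect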
Target sequence (P09923 whole entry, looked up): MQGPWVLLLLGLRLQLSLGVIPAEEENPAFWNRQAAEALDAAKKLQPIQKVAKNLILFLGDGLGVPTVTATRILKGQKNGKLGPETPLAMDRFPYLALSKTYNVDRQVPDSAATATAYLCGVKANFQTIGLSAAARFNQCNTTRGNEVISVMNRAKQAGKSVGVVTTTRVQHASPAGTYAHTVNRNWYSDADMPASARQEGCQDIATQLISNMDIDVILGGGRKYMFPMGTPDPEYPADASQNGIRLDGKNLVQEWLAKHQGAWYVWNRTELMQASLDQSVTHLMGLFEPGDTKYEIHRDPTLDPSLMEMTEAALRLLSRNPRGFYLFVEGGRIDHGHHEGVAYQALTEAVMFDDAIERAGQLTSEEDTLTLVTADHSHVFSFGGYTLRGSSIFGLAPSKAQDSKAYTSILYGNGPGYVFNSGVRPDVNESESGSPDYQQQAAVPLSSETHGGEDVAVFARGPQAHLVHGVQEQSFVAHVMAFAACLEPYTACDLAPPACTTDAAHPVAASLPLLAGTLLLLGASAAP
bIAP act: intestinal alkaline phosphatase (bovine) activation; hit rate 0.17% among 200,000; activation factor at 20 µM; purified bovine IAP, CDP-star luminescence, 30 min; active compounds read high; fold of DMSO-control signal, blank-subtracted;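 active means activation factor of 2 or more at 20 µM, a signal rise over negative controls twice the positive control's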
hIAP activ: human IAP activation. P09923. purified human IAP, CDP-Star luminescence, 30 min; active compounds read high; 1 = vehicle-only enzyme, 0 = enzyme-free background. activation factor at 10 µM. hit rate 0.16% among 330,000. AID 2524;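 active means activation factor of the enzyme at least 2-fold when tested at 20 µM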
mIAP act: increases mouse intestinal alkaline phosphatase activity | muIAP, CDP-Star luminescence, 30 min; active compounds read high; 1 = vehicle-only enzyme signal, 0 = enzyme-free wells | activation factor at 10 µM | hit rate 0.24% among 330,000;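 active means activation factor of at least 2 at 20 µM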
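Assay system: mouse IAP enzyme; reagent: chemiluminescent substrate CDP-Star; dosing: test compounds delivered from DMSO solution; schedule: 30 min at room temperature; measured by: luminescence from enzymatic CDP-Star hydrolysis; controls: DMSO-only wells and no-enzyme negative control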
hIAP act conf: human IAP activation confirmation. activation (%Activity, negative = activation), % at 8.3 µM. purified IAP, CDP-Star luminescence, 30 min; active compounds read low. AID 434926. hit rate 10% among 880. shares compounds with hIAP activ;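 active means at least twofold enzyme activation in any of six single-dose repeats, which the averaged readout prints as negative percent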
* = called active by the depositor; x = no result shown. An excerpt weighted towards active compounds, which were near 0.79% of everything screened.

SMILES	mIAP inh	bIAP inhibitor	hIAP block	bIAP act	hIAP activ	mIAP act	hIAP act conf
Cc1ccccc1/C=N/n1c(-c2cc(-c3ccccc3)n[nH]2)n[nH]c1=S	-1	x	-104	x	2*	1	-3
O=C(c1ccco1)N1CCN(c2nc(-c3ccc(F)cc3)cs2)CC1	18	-10	-100	1.1	2*	0.81	3
Cc1ccc(C(=O)NNC(=O)CCC(=O)NCc2ccccc2)cc1Br	11	x	-121	x	2.2*	0.89	2
O=C(NCc1ccco1)C1Cc2cc(Cl)ccc2O1 (stereo not drawn)	0	x	-6	x	1.1	1	x
O=C(NNC(=O)c1ccc(Br)o1)c1csc(N2CCOCC2)n1	11	x	-115	x	2.2*	0.89	10
Cc1ccc(C(=O)NNC(=O)CCCCC(=O)NNC(=O)c2ccc(C)cc2)cc1	-4	x	-131	x	2.3*	1	-23
O=C(Nc1cccc(Cl)c1)C1CCCCC1	-1	x	1	x	0.99	1	x
O=C1SC(SCc2ccccc2)=N/C1=C\c1ccco1	25	21	8	0.8	0.92	0.75	x
COc1cc(/C=C2/C(=O)N(c3ccc(Br)cc3)N=C2C)cc([N+](=O)[O-])c1O	8	x	38*	x	0.62	0.92	-42
COc1ccc(NC(=O)c2cc(-c3ccc(C)cc3O)n[nH]2)c(OC)c1	2	x	-106	x	2.1*	0.98	-37
CC(=O)Nc1ccccc1P(=O)(c1ccccc1)c1ccccc1OC(C)=O (stereo not drawn)	-3	x	3	x	0.97	1	x
c1ccc(COc2ccc(Nc3ncnc4nc[nH]c34)cc2)cc1	-9	-26	-144	1.3	2.4*	1.1	-22
Cc1ccccc1NC(=S)NCCSc1ccc(Cl)cc1	-97	x	-13	0.4	1.1	2	x
CCCCNC(=O)NNC(=O)c1ccco1	-7	-9	-5	1.1	1.1	1.1	x
COc1cc(C2C3=C(CCCC3=O)Nc3c2c(C)nn3-c2cccc(C)c2)cc(OC)c1O (stereo not drawn)	6	x	3	x	0.97	0.94	x
Cc1ccc(NC(=S)NCC(C)CSc2ccc(Cl)cc2)cc1 (stereo not drawn)	-165	31	-36	0.7	1.4	2.7*	x
CCOC(=O)C1=C(N)n2c(s/c(=C/c3ccco3)c2=O)=C(C(=O)OC)C1c1ccco1 (stereo not drawn)	x	29	x	0.7	x	x	x
CCC(=Nc1ccc(Cc2ccncc2)cc1)c1c(O)n(C)c(=O)n(C)c1=O	x	2	x	1	x	x	x
CC(=O)Nc1ccc(NC(=O)C2CC(=O)N(C(C)C)C2)cc1 (stereo not drawn)	10	x	37*	x	0.63	0.9	20
c1ccc(Nc2ccnc(Nc3ccccc3)n2)cc1	-11	x	-177	x	2.8*	1.1	-44*
COc1cccc(C(=O)NC2CC3CCCC(C2)N3CC(=O)Nc2ccccc2C(F)(F)F)c1 (stereo not drawn)	-5	x	5	x	0.95	1	x
CCOC(=O)C1(Cc2cccc(F)c2)CCN(C(=O)C2CCC2)CC1	-9	6	2	0.9	0.98	1.1	x
CN1CCN(C(=O)c2ccc3c(c2)OCCO3)CC1	0	11	37*	0.9	0.63	1	8
COc1ccc(Cl)cc1NC(=O)C/C(C)=N/NC(=O)CCc1ccccc1	6	x	0	x	1	0.94	x
COc1ccc(OC)c(NC(=O)c2cc(-c3cc(C)c(C)cc3O)n[nH]2)c1	-1	x	-117	x	2.2*	1	6
SMILES	mIAP inh	bIAP inhibitor	hIAP block	bIAP act	hIAP activ	mIAP act	hIAP act conf
COc1cc(C(=O)NCC(=O)N/N=C/c2ccc(-c3ccc([N+](=O)[O-])cc3)o2)cc(OC)c1OC	14	x	36*	x	0.64	0.86	19
O=C(CN1CCS(=O)(=O)CC1)N/N=C/c1cccc(C(F)(F)F)c1	1	x	-12	x	1.1	0.99	x
COc1ccc(S(=O)(=O)NNC(=O)c2cccs2)cc1	4	-22	-4	1.2	1	0.96	x
CC(Oc1ccc(F)cc1F)C(=O)NNC(=S)NCC1CCCO1 (stereo not drawn)	-3	x	-123	x	2.2*	1	1
CC(=O)Nc1cccc(-c2csc(Nc3ccccn3)n2)c1	-4	3	-118	1	2.2*	1	-94*
CCc1occc(=O)c1Oc1cc(NN2CCCCC2)c([N+](=O)[O-])cc1[N+](=O)[O-]	2	x	42*	x	0.57	0.98	-42

Compound activity deposited in PubChem BioAssay by Sanford-Burnham Center for Chemical Genomics.
